Data reported in ChEMBL document CHEMBL1250542, “Synthesis and biological evaluation of a series of aromatic bisphosphonates” (Bioorg Med Chem, 2010).
Calls of active or inactive are those of the source. The rule behind the calls is not given here.

Legend:
[1] = target: T1, Geranylgeranyl pyrophosphate synthase (Homo sapiens) (UniProt O95749); assay: Inhibition of GST-tagged human recombinant GGDPS expressed in BL21 gold bacteria at 10 uM by liquid scintillation counting
T1 sequence (whole entry): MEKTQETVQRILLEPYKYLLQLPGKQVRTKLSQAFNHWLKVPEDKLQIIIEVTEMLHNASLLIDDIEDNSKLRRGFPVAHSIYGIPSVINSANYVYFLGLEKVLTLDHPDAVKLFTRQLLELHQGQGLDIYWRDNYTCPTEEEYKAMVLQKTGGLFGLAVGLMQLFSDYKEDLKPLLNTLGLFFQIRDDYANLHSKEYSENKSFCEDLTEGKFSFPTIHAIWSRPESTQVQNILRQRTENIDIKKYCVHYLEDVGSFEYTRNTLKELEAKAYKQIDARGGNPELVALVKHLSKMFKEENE
In short: (§1)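 Purified recombinant human GGDPS in buffer containing 0.5 mM MgCl₂ and 0.5 mM ZnCl₂ was preincubated with compounds for 10 min. Reactions were started with ¹⁴C-IPP plus FPP and run for 1 h at 37 °C. Products were extracted into water-saturated butanol, washed twice with saturated water, and counted by liquid scintillation. Data are from a single-concentration screen and concentration–response curves with IC₅₀ extrapolated, mean SD, n = 2.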

[2] = target: T2, Farnesyl pyrophosphate synthase (Homo sapiens) (UniProt P14324); assay: Inhibition of FDPS in human K562 cells assessed as reduction of Ras protein farnesylation after 48 hrs by Western blotting; format: cell-based
T2 sequence (whole entry): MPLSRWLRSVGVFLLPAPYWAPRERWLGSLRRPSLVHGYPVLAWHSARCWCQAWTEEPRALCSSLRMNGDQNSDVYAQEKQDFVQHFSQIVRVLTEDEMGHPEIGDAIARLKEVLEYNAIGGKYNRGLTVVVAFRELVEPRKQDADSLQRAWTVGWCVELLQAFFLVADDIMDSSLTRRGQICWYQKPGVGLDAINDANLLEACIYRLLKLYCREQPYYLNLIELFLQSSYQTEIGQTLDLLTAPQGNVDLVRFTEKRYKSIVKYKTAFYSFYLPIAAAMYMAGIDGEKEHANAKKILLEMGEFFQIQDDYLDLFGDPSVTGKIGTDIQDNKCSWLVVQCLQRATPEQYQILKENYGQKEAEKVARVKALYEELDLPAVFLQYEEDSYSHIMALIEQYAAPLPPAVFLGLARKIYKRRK
In short: (§2)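 Prenylation in intact cells: K562 cells at 5 × 10⁵ cells/mL were incubated with compounds or lovastatin for 48 h, as a single-concentration screen or a concentration series. Lysates were made in 2% SDS/66 mM Tris and protein was measured by BCA. Samples were resolved on 12% and 15% gels, transferred to PVDF, and probed for pan-Ras, Rap1a or Rab6, with α-tubulin as reference. Detection was by ECL.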

[3] = target: T2, Farnesyl pyrophosphate synthase (Homo sapiens); assay: Inhibition of FDPS in human K562 cells assessed as reduction Ras protein farnesylation after 48 hrs by Western blotting in presence of mevalonate and FPP; format: cell-based
In short: (§3)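 Add-back assay: K562 cells at 5 × 10⁵ cells/mL were exposed for 48 h to compounds, or to lovastatin, with or without exogenous mevalonate, FPP or GGPP. Lysates were made in 2% SDS/66 mM Tris and protein was measured by BCA. Samples were run on 12% and 15% SDS gels, transferred to PVDF, and immunoblotted for pan-Ras, Rap1a or Rab6, with α-tubulin as reference. Detection was by ECL.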

K562 [4] = assay: Inhibition of GGTase1 in human K562 cells assessed as reduction of Rap1a protein geranylgeranylation at 50 uM after 48 hrs by Western blotting; format: cell-based; in short: as §2
K562 [5] = assay: Inhibition of GGTase1 in human K562 cells assessed as reduction of Rap1a protein geranylgeranylation at 12.5 uM after 48 hrs by Western blotting; format: cell-based; in short: as §2
K562 [6] = assay: Anticancer activity against human K562 cells assessed as inhibition of DNA synthesis by [3H]thymidine incorporation assay; format: functional, cell-based
In short: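 [³H]thymidine (3.75 Ci/mmol in media) was added at 44 or 68 h. At 48 or 72 h, cells were harvested onto glass microfiber paper and incorporated label was scintillation counted. Proliferation is expressed as % of untreated cells, mean S.E., n = 4.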

[7] = target: T3, Geranylgeranyl pyrophosphate synthase (Homo sapiens, UniProt O95749); assay: Inhibition of GST-tagged human recombinant GGDPS expressed in BL21 gold bacteria by liquid scintillation counting; in short: as §1
T3 sequence (O95749 whole entry): T1 sequence (whole entry)

[8] = target: T1, Geranylgeranyl pyrophosphate synthase (Homo sapiens); assay: Inhibition of GGDPS in human K562 cells assessed as reduction Rab6 protein geranylgeranylation after 48 hrs by Western blotting in presence GGPP; format: cell-based; in short: as §3
[9] = target: T1, Geranylgeranyl pyrophosphate synthase (Homo sapiens); assay: Inhibition of GGDPS in human K562 cells assessed as reduction Rap1a protein geranylgeranylation after 48 hrs by Western blotting in presence GGPP; format: cell-based; in short: as §3
K562 [10] = assay: Inhibition in human K562 cells assessed as reduction of RAB6 protein geranylgeranylation after 48 hrs by Western blotting
K562 [11] = assay: Inhibition of GGTase1 in human K562 cells assessed as reduction of Rap1a protein geranylgeranylation after 48 hrs by Western blotting; format: cell-based; in short: as §2

With `CC(C)=CCc1cccc(CC(P(=O)(O)O)P(=O)(O)O)c1` the “inhibition activity call (active/not active)” value [1] was “inactive”.

`CC(C)=CCC/C(C)=C/CC(Cc1cccnc1)(P(=O)(O)O)P(=O)(O)O` was tested, and the “inhibition activity call (active/not active)” value [1] was “Active”.

`CC(C)=CCC/C(C)=C/CC(Cc1cccc(CC=C(C)C)c1)(P(=O)(O)O)P(=O)(O)O` was tested, and the “inhibition activity call (active/not active)” value [1] was “Active”, the inhibition [2] was “inactive” and the inhibition [3] was “Active”. For the same compound, the inhibition (K562 [4]) was “Active”, the Activity (K562 [5]) was “Active” and the inhibition (K562 [6]) was “Active”. The IC50 [7] was 250 nM, the inhibition [8] was “inactive” and the inhibition [9] was “inactive”. For the same compound, the inhibition (K562 [10]) was “Active”.

With `CC(C)=CCc1ccc(CC(P(=O)(O)O)P(=O)(O)O)cc1` the “inhibition activity call (active/not active)” value [1] was “inactive”.

`O=P(O)(O)C(Cc1ccccc1)P(=O)(O)O` was tested, and the “inhibition activity call (active/not active)” value [1] was “inactive”.

For `CC[C@H](C)C(=O)O[C@H]1C[C@@H](C)C=C2C=C[C@H](C)[C@H](CC[C@@H]3C[C@@H](O)CC(=O)O3)[C@H]21`, the inhibition (K562 [11]) was “Active” and the inhibition [3] was “inactive”.

With `CC(C)=CCC/C(C)=C/CC(Cc1ccccc1)(P(=O)(O)O)P(=O)(O)O` the “inhibition activity call (active/not active)” value [1] was “Active”.

For `CC(C)=CCC/C(C)=C/CC(Cc1ccc(CC=C(C)C)cc1)(P(=O)(O)O)P(=O)(O)O`, the “inhibition activity call (active/not active)” value [1] was “Active”, the inhibition [2] was “inactive” and the inhibition [3] was “Active”. The inhibition (K562 [4]) was “Active”, the inhibition (K562 [6]) was “Active” and the IC50 [7] was 800 nM. For the same compound, the inhibition [8] was “inactive”, the inhibition [9] was “inactive” and the inhibition (K562 [10]) was “Active”.
